The text below walks through data of ChEMBL document CHEMBL1156157, “1,7-Disubstituted oxyindoles are potent and selective EP(3) receptor antagonists” (Bioorg Med Chem Lett, 2010).

In data set [1] the target is T1, Prostaglandin E2 receptor EP3 subtype (Homo sapiens, UniProt P43115).
T1 sequence (P43115 whole entry): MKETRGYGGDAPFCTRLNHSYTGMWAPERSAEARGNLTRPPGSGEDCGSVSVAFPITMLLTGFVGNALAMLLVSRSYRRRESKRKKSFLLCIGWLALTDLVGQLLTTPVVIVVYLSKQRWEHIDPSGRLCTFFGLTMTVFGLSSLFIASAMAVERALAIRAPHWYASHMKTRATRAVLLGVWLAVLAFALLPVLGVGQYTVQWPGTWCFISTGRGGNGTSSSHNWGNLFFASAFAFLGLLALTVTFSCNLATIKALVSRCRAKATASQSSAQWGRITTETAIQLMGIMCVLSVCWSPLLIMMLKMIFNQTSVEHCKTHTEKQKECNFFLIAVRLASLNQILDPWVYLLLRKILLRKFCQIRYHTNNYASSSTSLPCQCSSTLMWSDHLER
Nature of the data set: Displacement of [3H]PGE2 from human EP3 receptor in buffer. On the technique in general: Displacement assays read how much labelled ligand stays bound in the presence of the test substance.

The species entered for another data set is Rattus norvegicus. Nature of the data set: Antithrombotic activity in rat assessed as platelet aggregation. In kind it is functional. Summed up: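 Functional EP3 antagonism measured in a rat platelet aggregation assay. Values reported as EC50 in nM.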
Data set [2] is described as follows: Metabolic stability in rat liver microsomes assessed as parent compound remaining after 30 mins. To be noted: read-out: Stability. In kind it is ADME, Microsome. Summed up: (§1)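 Compounds incubated with liver microsomes from human, rat, mouse, dog or monkey. Read-out is percent parent compound remaining at 30 min of incubation.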
A further data set concerns the target Cytochrome P450 3A4 (Homo sapiens, UniProt P08684). Nature of the data set: Inhibition of human CYP3A4 using 7-benzyloxy-4-trifluoromethylcoumarin as substrate. The data set is classed as ADME. Summed up: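 Inhibition of human CYP3A4 with 7-benzyloxy-4-trifluoromethylcoumarin (BFC) as substrate. Values given as IC50.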
The nature of data set [3]: Metabolic stability in mouse liver microsomes assessed as parent compound remaining after 30 mins. To be noted: read-out: Stability. In kind it is ADME, Microsome. The method in brief:
as §1

Data set [4] has as its target T1, Prostaglandin E2 receptor EP3 subtype. Nature of the data set: Displacement of [3H]PGE2 from human EP3 receptor in presence of 10% human serum.
Data set [5] is described as follows: Metabolic stability in human liver microsomes assessed as parent compound remaining after 30 mins. In kind it is ADME, Microsome. Conditions: read-out: Stability; call rule not given here. Summed up:
as §1
(In general: Liver microsomes are vesicles of endoplasmic reticulum, rich in cytochrome P450 enzymes.)

Data set [6] can be described thus: Metabolic stability in dog liver microsomes assessed as parent compound remaining after 30 mins. In kind it is ADME, Canis lupus familiaris, Microsome. To be noted: read-out: Stability. The method in brief:
as §1

Data set [7] concerns the target T1, Prostaglandin E2 receptor EP3 subtype. Nature of the data set: Partial displacement of [3H]PGE2 from human EP3 receptor in presence of 10% human serum.
Data set [8] is described as follows: Metabolic stability in monkey liver microsomes assessed as parent compound remaining after 30 mins. Conditions: rhesus monkey, read-out: Stability. The data set is classed as ADME, Macaca mulatta, Microsome. The method in brief: as §1

Cytochrome P450 3A4, sequence (P08684 whole entry): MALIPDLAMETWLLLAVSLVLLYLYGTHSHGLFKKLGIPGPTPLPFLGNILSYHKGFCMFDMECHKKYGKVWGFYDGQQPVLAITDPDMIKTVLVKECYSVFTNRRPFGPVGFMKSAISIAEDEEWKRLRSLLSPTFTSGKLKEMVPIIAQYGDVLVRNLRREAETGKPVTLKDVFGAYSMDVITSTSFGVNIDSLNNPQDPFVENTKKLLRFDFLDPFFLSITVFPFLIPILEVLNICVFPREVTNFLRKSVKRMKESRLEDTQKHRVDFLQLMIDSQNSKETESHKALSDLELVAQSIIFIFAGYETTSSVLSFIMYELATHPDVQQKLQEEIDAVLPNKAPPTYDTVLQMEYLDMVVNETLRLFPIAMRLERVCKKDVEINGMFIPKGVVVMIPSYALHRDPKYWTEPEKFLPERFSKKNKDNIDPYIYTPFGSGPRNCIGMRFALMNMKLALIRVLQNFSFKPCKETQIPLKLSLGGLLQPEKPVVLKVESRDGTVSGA

As for `O=C(/C=C/c1cccc2c1N(Cc1ccc(Cl)cc1Cl)C(=O)C2(F)F)NS(=O)(=O)c1ccc(F)c(F)c1`, the figures for the IC50 (in data set [1]; in the data set listed under Rattus norvegicus; in [4]) were 0.2 nM, above 800 nM and 6.5 nM, respectively. In addition, the remaining at 0.5 h came to 80.1% in data set [2], 71% in data set [3] and 74.4% in data set [5]. Also, the “inhibition (INH)” value against Cytochrome P450 3A4 is “Active”.
Regarding `O=C(/C=C/c1cccc2c1N(Cc1ccc3ccccc3c1)C(=O)C2)NS(=O)(=O)c1cc(Cl)c(Cl)s1`, the IC50 – broadly, the concentration that inhibits the measured activity by half – in [1] is 1.3 nM; in data set [4], 5.4 nM. Also, the EC50 (as a rule, the concentration at which the effect is half-maximal) in the data set filed under Rattus norvegicus was 27 nM. Also, the remaining at 0.5 h in data set [2] turned out to be 32.9%; in data set [3], 63.8%; in [6], 79.5%; in data set [5], 105%.
`O=C(/C=C/c1cccc2c1N(Cc1ccc(Cl)cc1Cl)C(=O)C2(F)F)NS(=O)(=O)c1ccc(Cl)c(Cl)c1`: the IC50 is 0.2 nM in data set [1], above 800 nM in the data set filed under Rattus norvegicus and 5.5 nM in data set [4]. Further, the remaining at 0.5 h in data set [2] is 70.4%; in [3], 82.8%; in data set [5], 73.1%. On Cytochrome P450 3A4, the “inhibition (INH)” value is given as “Active”.
Regarding `O=C(/C=C/c1cccc2c1N(Cc1ccc(Cl)cc1Cl)C(=O)C2(F)F)NS(=O)(=O)c1cccc(Cl)c1`, the results for the IC50 (in data set [1]; in the data set listed under Rattus norvegicus; in data set [4]) were 0.2 nM, above 800 nM and 7.7 nM, respectively. In addition, the remaining at 0.5 h in data set [2] amounted to 62.2%; in data set [3], 31.2%; in data set [5] it was 66.6%. The “inhibition (INH)” value against Cytochrome P450 3A4 was “Active”.
In the case of `O=C(/C=C/c1cccc2c1N(Cc1ccc(F)c(F)c1)C(=O)C2(CO)CO)NS(=O)(=O)c1ccc(F)c(F)c1`, the IC50 in [1] was 45.4 nM; in data set [7], “Active”.
Consider `O=C(/C=C/c1cccc2c1N(Cc1ccc3ccccc3c1)C(=O)C2(F)F)NS(=O)(=O)c1cccs1`, for which the results for the IC50 (in data set [1]; in the data set filed under Rattus norvegicus; in data set [7]) were 202 nM, above 800 nM and “Active”, respectively. For the same molecule, on Cytochrome P450 3A4, the “inhibition (INH)” value is “Active”.
As for `O=C(/C=C/c1cccc2c1N(Cc1ccc3ccccc3c1)C(=O)C2(F)F)NS(=O)(=O)c1ccc(Cl)c(Cl)c1`, the results for the half-inhibitory concentration (IC50) (in data set [1]; in the data set filed under Rattus norvegicus; in data set [4]) were 0.3 nM, above 800 nM and 4.5 nM, respectively. Also, the remaining at 0.5 h worked out at 62.1% in data set [2], 41.3% in data set [3] and 79.4% in [5]. In addition, on Cytochrome P450 3A4, the “inhibition (INH)” value is listed as “Active”.
With `CC1C(=O)N(Cc2ccc3ccccc3c2)c2c(/C=C/C(=O)NS(=O)(=O)c3cccs3)cccc21` (centres undefined), the figures for the IC50 in data set [1] and in data set [4] were 3.5 nM and 96.5 nM, respectively. For the same molecule, the remaining at 0.5 h in data set [2] came to 48%; in [3], 32.6%; in data set [6], 81.8%; in data set [8], 35.3%; in [5] it was 43.5%.
Regarding `CC1C(=O)N(Cc2ccc3ccccc3c2)c2c(/C=C/C(=O)NS(=O)(=O)c3cc(Cl)c(Cl)s3)cccc21` (centres undefined), the IC50 was 4.4 nM in [1] and 3.2 nM in [4]. For the same molecule, the EC50 in the data set listed under Rattus norvegicus is 2 nM. For the same molecule, the remaining at 0.5 h in data set [2] was determined as 8%; in [3] it was 67.7%; in data set [6], 67.7%; in data set [5], 48.2%.
`O=C(/C=C/c1cccc2c1N(Cc1ccc(Cl)cc1Cl)C(=O)C2(F)F)NS(=O)(=O)c1cc(Cl)c(Cl)s1`: the IC50 was 3.8 nM in [1], above 800 nM in the data set filed under Rattus norvegicus and 64 nM in [4]. Besides, the remaining at 0.5 h in [2] turned out to be 94.8%; in data set [3] it was 100%; in data set [6] it was 83.3%; in data set [8], 67.3%; in data set [5], 94.4%. Further, at Cytochrome P450 3A4, the “inhibition (INH)” value is on record as “Active”.
Consider `O=C(/C=C/c1cccc2c1N(Cc1ccc(Cl)cc1Cl)C(=O)C2(F)F)NS(=O)(=O)c1cccs1`, for which the IC50 in data set [1] was 237 nM; in the data set filed under Rattus norvegicus, above 800 nM; in data set [7], “Active”. Also, the “inhibition (INH)” value against Cytochrome P450 3A4 is listed as “Active”.
`O=C(/C=C/c1cccc2c1N(Cc1ccc(Cl)cc1Cl)C(=O)C2(F)F)NS(=O)(=O)c1cc(F)c(F)cc1F`: the results for the IC50 (in [1]; in the data set listed under Rattus norvegicus; in [4]) were 0.2 nM, above 800 nM and 5.6 nM, respectively. The values for the remaining at 0.5 h in data set [2], in data set [3] and in data set [5] were 77.4%, 60.6% and 74.6%, respectively. For the same molecule, the “inhibition (INH)” value on Cytochrome P450 3A4 is “Active”.
For the molecule `O=C(/C=C/c1cccc2c1N(Cc1ccc3ccccc3c1)C(=O)C2(F)F)NS(=O)(=O)c1ccc(F)cc1`, the IC50 in data set [1] was 2.7 nM; in the data set filed under Rattus norvegicus, above 800 nM; in data set [4], 27.2 nM. At Cytochrome P450 3A4, the “inhibition (INH)” value is reported as “Active”.
The corresponding values for `O=C(/C=C/c1cccc2c1N(Cc1ccc3ccccc3c1)C(=O)C2(F)F)NS(=O)(=O)c1ccc(Cl)cc1` are 5.5 nM, above 800 nM, 125 nM and “Active”.
The corresponding values for `O=C(/C=C/c1cccc2c1N(Cc1ccc(F)c(F)c1)C(=O)C2(F)F)NS(=O)(=O)c1ccc(F)c(F)c1` are 1.3 nM, above 800 nM, 251 nM and “Active”.
The corresponding values for `O=C(/C=C/c1cccc2c1N(Cc1ccc(F)c(F)c1)C(=O)C2(F)F)NS(=O)(=O)c1cccc(Cl)c1` are 5 nM, above 800 nM, 416 nM and “Active”.
Consider `O=C(/C=C/c1cccc2c1N(Cc1ccc(Cl)cc1Cl)C(=O)C2)NS(=O)(=O)c1cc(Cl)c(Cl)s1`, for which the IC50 in data set [1] turned out to be 2.9 nM; in [4], 92.8 nM. Moreover, the remaining at 0.5 h in data set [2] was determined as 46.3%; in data set [3] it was 56.8%; in data set [8], 76.9%; in [5], 76.8%.
On to `O=C(/C=C/c1cccc2c1N(Cc1ccc(Cl)cc1Cl)C(=O)C2)NS(=O)(=O)c1cccs1`, for which the IC50 in [1] was 56 nM; in data set [7] it was “Active”.
As for `O=C(/C=C/c1cccc2c1N(Cc1ccc(F)c(F)c1)C(=O)C2(F)F)NS(=O)(=O)c1cc(Cl)c(Cl)s1`, the IC50 in [1] was 7.2 nM; in the data set listed under Rattus norvegicus it was above 800 nM; in data set [4] it was 980 nM. Moreover, at Cytochrome P450 3A4, the “inhibition (INH)” value is “Active”.
The corresponding values for `O=C(/C=C/c1cccc2c1N(Cc1ccc(F)c(F)c1)C(=O)C2(F)F)NS(=O)(=O)c1cc(F)c(F)cc1F` are 16.5 nM, above 800 nM, 721 nM and “Active”.
`O=C(/C=C/c1cccc2c1N(Cc1ccc(Cl)cc1Cl)C(=O)C2(F)F)NS(=O)(=O)c1ccc(F)cc1`: the IC50 in data set [1] was 0.2 nM; in the data set listed under Rattus norvegicus it was above 800 nM; in [4] it was 64.7 nM. Moreover, at Cytochrome P450 3A4, the “inhibition (INH)” value is “Active”.
For `O=C(/C=C/c1cccc2c1N(Cc1ccc3ccccc3c1)C(=O)C2(F)F)NS(=O)(=O)c1cc(Cl)c(Cl)s1`, the IC50 in data set [1] was 11.6 nM; in the data set listed under Rattus norvegicus, above 800 nM; in data set [4], 20.8 nM. The remaining at 0.5 h in [2] was found to be 71.8%; in [3], 80.7%; in [5], 79.3%. Moreover, the “inhibition (INH)” value at Cytochrome P450 3A4 is reported as “Active”.
With `O=C(/C=C/c1cccc2c1N(Cc1ccc3ccccc3c1)C(=O)C2(F)F)NS(=O)(=O)c1cc(F)c(F)cc1F`, the IC50 was 0.3 nM in data set [1], above 800 nM in the data set filed under Rattus norvegicus and 9.3 nM in data set [4]. Moreover, the remaining at 0.5 h in [2] turned out to be 54.2%; in data set [3], 47.9%; in data set [5] it was 68.8%. Besides, the “inhibition (INH)” value on Cytochrome P450 3A4 is on record as “Active”.
On to `O=C(/C=C/c1cccc2c1N(Cc1ccc3ccccc3c1)C(=O)C2(F)F)NS(=O)(=O)c1ccc(F)c(F)c1`, for which the IC50 is 0.2 nM in [1], above 800 nM in the data set listed under Rattus norvegicus and 5 nM in [4]. The remaining at 0.5 h in [2] was 45%; in data set [3], 47.1%; in data set [5], 68.1%. Besides, the “inhibition (INH)” value at Cytochrome P450 3A4 was “Active”.
As to `O=C(/C=C/c1cccc2c1N(Cc1ccc3ccccc3c1)C(=O)C2(F)F)NS(=O)(=O)c1cccc(Cl)c1`, the IC50 is 0.1 nM in [1], above 800 nM in the data set filed under Rattus norvegicus and 1.9 nM in data set [4]. The values for the remaining at 0.5 h in data set [2], in data set [3] and in data set [5] were 21%, 21.6% and 64.5%, respectively. The “inhibition (INH)” value against Cytochrome P450 3A4 is given as “Active”.
